We go through 19 molecules from ChEMBL document CHEMBL1165999, “Cytotoxic ent-kaurane diterpenoids from Isodon rubescens var. lushiensis” (J Nat Prod, 2010).

One assay concerns A549. As to the kind of experiment: Cytotoxicity against human A549 cells after 48 hrs by MTT assay. The assay is classed as functional, cell-based. The following applies: A549, 48 h. The method, boiled down:
(§1)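 Cells grown in RPMI-1640 or DMEM with 10% FBS at 37 °C, 5% CO2, seeded at 1 × 10^5 cells/mL. Adherent lines were left 12 h to attach; suspension cells were added just before dosing. Various concentrations were tested in triplicate for 48 h, with cisplatin and paclitaxel controls. MTT (100 µg) was then added for 4 h, cells lysed in 20% SDS-50% DMF, and OD read at 595 nm. IC50 was calculated by the Reed-Muench method.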

Another assay deals with SK-BR-3. Kind of assay: Cytotoxicity against human SK-BR-3 cells after 48 hrs by MTT assay. The settings on record: SK-BR-3, 48 h. Type of assay: functional, cell-based. The method in brief: as §1
In a further assay the test system is PANC-1. As to the kind of experiment: Growth inhibition of human PANC1 cells after 48 hrs by MTT assay. The following applies: PANC-1, 48 h. (In general: Formazan colour is commonly taken as a measure of viable cells.)
A further assay concerns SMMC-7721. Kind of assay: Cytotoxicity against human SMMC7721 cells after 48 hrs by MTT assay. The assay is classed as functional, cell-based. The settings on record: SMMC-7721, 48 h. The method, boiled down:
as §1

For the next assay, the system named is HL-60. As to the kind of experiment: Cytotoxicity against human HL60 cells after 48 hrs by MTT assay. The assay is classed as functional, cell-based. The following applies: HL-60, 48 h. The method in brief:
as §1

pIC50: −log10 of the molar value.

For orientation: pIC50 means −log10 of the IC50, conventionally taken in molar units. A low value points to a large IC50. Take `C=C1C(=O)[C@@]23[C@@H]4C[C@@H]5C(C)(C)CCC[C@@]5([C@@H](OC)O4)[C@@H]2[C@@H](O)C[C@@H]1[C@H]3O`: the pIC50 was 5.25 with A549; 5.48 in the assay with SK-BR-3; 5.01 in the assay on PANC-1; 5.36 with SMMC-7721; 6.02 in the assay on HL-60.

Consider `C=C1C(=O)[C@@]23[C@@H]4C[C@@H]5C(C)(C)CCC[C@@]5([C@@H](OCC)O4)[C@@H]2[C@@H](O)C[C@@H]1[C@H]3O`, for which the pIC50 in the assay on A549 was 5.38; with SK-BR-3, 5.62; in the assay on PANC-1, 5.28; in the assay on SMMC-7721, 5.46; in the assay on HL-60, 6.19.

In the case of `C=C1C(=O)[C@@]23[C@@H]4C[C@@H]5C(C)(C)CCC[C@@]5([C@@H](O)O4)[C@@H]2[C@@H](O)C[C@@H]1[C@H]3O`, the pIC50 is 5.23 in the assay with A549; 5.36 in the assay on SK-BR-3; 5.07 with PANC-1; 5.21 in the assay with SMMC-7721; 5.92 in the assay with HL-60.

Turning to `C=C1[C@@H](O)[C@]23[C@H](O)[C@H]1CC[C@H]2[C@@]12CO[C@@]3(O)[C@@H](O)[C@@H]1C(C)(C)CC[C@@H]2O` [ENMENOL], the pIC50 with A549 was below 5.00; in the assay with SK-BR-3, below 5.00; with PANC-1, below 5.00; in the assay on SMMC-7721, below 5.00; in the assay with HL-60, 5.17.

Consider `C=C1C(=O)[C@@]23[C@H](O)C[C@@H]4C(C)(C)CCC[C@@]4(COC(C)=O)[C@@H]2[C@@H](O)C[C@@H]1[C@H]3O` [FLEXICANLIN A], for which the pIC50 with A549 was 5.01; with SK-BR-3 it was below 5.00; in the assay with PANC-1, 5.24; in the assay with SMMC-7721, 5.00; in the assay on HL-60, 6.19.

With `C=C1[C@@H]2CC[C@H]3[C@]45CC[C@@H]6OC4O[C@@H](C[C@@H]5C6(C)C)[C@]3(C2)[C@@H]1O` [ISOLUSHININ A], the pIC50 with A549, in the assay with SK-BR-3, in the assay on PANC-1, in the assay on SMMC-7721 and with HL-60 was below 5.00 throughout.

For the molecule `C=C1[C@@H]2CC[C@H]3[C@]45CCC[C@@](C)(COC(C)=O)[C@H]4[C@H](O)[C@](O)(OC5)[C@]3(C2)[C@@H]1O` [ISOLUSHININ B], the negative logarithm of the IC50 (pIC50) with A549, in the assay on SK-BR-3, in the assay on PANC-1, in the assay with SMMC-7721 and with HL-60 was below 5.00 in each case.

Turning to `C=C1C(=O)[C@@]23[C@@H]4C[C@@H]5C(C)(C)CCC[C@@]5([C@@H](OC)O4)[C@@H]2[C@@H](OC(C)=O)C[C@@H]1[C@H]3O` [ISOLUSHININ D], the pIC50 was 5.19 in the assay with A549; 5.19 in the assay with SK-BR-3; 5.15 with PANC-1; 5.33 in the assay with SMMC-7721; 5.96 in the assay on HL-60.

`C=C1C(=O)[C@@]23[C@@H]4C[C@@H]5C(C)(C)[C@H](O)CC[C@@]5([C@@H](OC)O4)[C@@H]2[C@@H](O)C[C@@H]1[C@H]3O` [ISOLUSHININ F]: the pIC50 with A549, with SK-BR-3, in the assay on PANC-1, in the assay with SMMC-7721 and in the assay on HL-60 was below 5.00 throughout.

Turning to `C=C1C(=O)[C@@]23[C@H](O)C[C@@H]4C(C)(C)CCC[C@@]4(COC(C)=O)[C@@H]2[C@@H](O)[C@H](O)[C@@H]1[C@H]3O` [ISOLUSHININ G], the pIC50 with A549, in the assay with SK-BR-3, in the assay on PANC-1, with SMMC-7721 and in the assay on HL-60 was below 5.00 each time.

`C=C1C(=O)[C@@]23[C@H](O)C[C@@H]4[C@@](C)(CO)CCC[C@@]4(COC(C)=O)[C@@H]2CC[C@@H]1[C@H]3O` [ISOLUSHININ H]: the pIC50 in the assay with A549 is below 5.00; in the assay on SK-BR-3, 5.21; with PANC-1, 5.18; in the assay with SMMC-7721 it was below 5.00; with HL-60 it was 5.60.

Take `C=C1C(=O)[C@@]23[C@H](O)C[C@@H]4C(C)(C)CCC[C@@]4(CO)[C@@H]2[C@@H](O)C[C@@H]1[C@H]3O` [KAMEBAKAURININ]: the pIC50 in the assay on A549 is below 5.00; in the assay on SK-BR-3, below 5.00; in the assay on PANC-1, below 5.00; in the assay on SMMC-7721 it was below 5.00; in the assay on HL-60, 5.74.

Regarding `C=C1C(=O)[C@]23C[C@H]1C[C@@H](O)[C@H]2[C@@]1(CCC[C@@]2(C)COC(=O)[C@H]21)COC3=O` [LUDONGNIN A], the pIC50 was below 5.00 in the assay on A549; below 5.00 in the assay on SK-BR-3; below 5.00 with PANC-1; below 5.00 in the assay with SMMC-7721; 5.51 with HL-60.

Regarding `CO[C@@H]1OC[C@]2(C)CCC[C@]3(COC(=O)[C@@]45C[C@@H](CC[C@H]43)[C@H](C)C5=O)[C@H]12` [LUDONGNIN G], the pIC50 in the assay on A549, in the assay with SK-BR-3, with PANC-1, with SMMC-7721 and with HL-60 was below 5.00 throughout.

In the case of `C=C1C(=O)[C@]23[C@H](O)[C@H]1CC[C@H]2[C@@]12CO[C@]3(O)[C@@H](O)[C@@H]1C(C)(C)CC[C@@H]2O` [ORIDONIN], the pIC50 in the assay with A549 is below 5.00; with SK-BR-3, below 5.00; in the assay with PANC-1, below 5.00; in the assay on SMMC-7721 it was below 5.00; in the assay with HL-60, 5.41.

As for `CC(=O)O[C@H]1C(=O)[C@@]2(C)[C@H]([C@H](OC(=O)c3ccccc3)[C@]3(O)C[C@H](OC(=O)[C@H](O)[C@@H](NC(=O)c4ccccc4)c4ccccc4)C(C)=C1C3(C)C)[C@]1(OC(C)=O)CO[C@@H]1C[C@@H]2O` [PACLITAXEL], the pIC50 in the assay with A549 was 5.85; in the assay on SK-BR-3 it was 6.96; in the assay with PANC-1, above 8.10; with SMMC-7721, above 8.10; in the assay with HL-60 it was above 8.10.

Turning to `C=C1C(=O)[C@@]23[C@H](O)C[C@@H]4C(C)(C)CCC[C@@]4(C)[C@@H]2[C@@H](O)C[C@@H]1[C@H]3O` [PHYLLOSTACHYSIN F], the pIC50 with A549 is 5.48; in the assay on SK-BR-3 it was 5.48; in the assay with PANC-1, 5.35; with SMMC-7721, 5.26; in the assay on HL-60 it was 6.07.

In the case of `C=C1C(=O)[C@@]23CC[C@@H]4C(C)(C)CC[C@H](O)[C@@]4(C)[C@@H]2[C@@H](O)C[C@@H]1[C@H]3O` [PHYLLOSTACHYSIN H], the pIC50 is below 5.00 in the assay on A549; below 5.00 in the assay on SK-BR-3; below 5.00 with PANC-1; below 5.00 in the assay with SMMC-7721; 5.19 in the assay with HL-60.

`C=C1[C@@H]2C[C@@H](O)[C@@H]3[C@](C2)(C(=O)O[C@H]2CC[C@@]4(C)CO[C@H]5OC[C@]23[C@H]54)[C@@H]1O` [SCULPONEATIN B]: the pIC50 with A549, in the assay with SK-BR-3, in the assay on PANC-1, in the assay with SMMC-7721 and in the assay on HL-60 was below 5.00 in each case.
